Assay results from different studies.
Protocols differ between the studies behind these lines.
Target: TGF-beta receptor type-1 (TGFBR1, Homo sapiens, UniProt P36897)

`NS(=O)(=O)c1cc(NC(=O)C2(c3ccccc3Cl)CC2)ccc1Oc1cccc(Cl)c1` gave a remaining binding of 82% (cell-free assay, competition with immobilised ligand; 1 µM).
`Cc1sc(C(=O)NC2COC2)cc1-n1cc(NC(=O)Nc2c(F)cccc2Cl)cn1` has a remaining activity of 104% (enzyme activity, inhibitor; 10 µM).
With `CO[C@@H](C)c1c(Nc2ccc([C@@H](N(C)C(=O)C3CCS(=O)(=O)CC3)C(F)(F)F)cc2)cnc2cc(Cl)nn12` the remaining binding was 95% (cell-free assay, competition with immobilised ligand; 1 µM).
For `O=C(CSc1nc2nccnc2c(=O)n1CCc1ccccc1)Nc1nccs1`, the inhibition was 1% (enzyme activity, inhibitor; 10 µM).
With `c1ccc(-c2[nH]ncc2-c2ccnc3ccccc23)nc1` the remaining signal was 41.6% (cell-free assay; 0.5 µM).
With `Nc1ncnc2occ(-c3ccc(NC(=O)Nc4cc(C(F)(F)F)ccc4F)cc3)c12` the remaining signal was 52% (cell-free assay; 20 µM).
The remaining binding of `CN(C)c1ncnc(-c2ccc3nc(Nc4cc(CN5CCN(C(=O)CC(F)(F)F)CC5)ccn4)[nH]c3c2)c1Cl` is reported as 100% (cell-free assay, competition with immobilised ligand; 1 µM).
For `COc1cccc(F)c1Cn1cnc(-c2ccncc2)c1-c1ccc(F)cc1`, the inhibition was 19% (cell-free assay, TR-FRET; 1 µM).
For `COc1cc(Nc2cnc(C#N)c(O[C@H](C)CN(C)C)n2)ncc1-c1cnn(C)c1`, the remaining activity was 122% (enzyme activity, inhibitor, radiometric; 1 µM).
`COc1cc(-c2cc(-c3ccc(N4CCNCC4)cc3)cnc2C)cc(OC)c1OC` gave an inhibition of 32% (enzyme activity, inhibitor; 1 µM).
With `C#Cc1cccc(Nc2ncnc3cc(OCCOC)c(OCCOC)cc23)c1` the remaining signal was 99.1% (cell-free assay; 0.5 µM).
`Fc1ccc(-c2ncn(C3=CCCCC3)c2-c2ccncc2)cc1` has an inhibition of 19% (cell-free assay, TR-FRET; 1 µM).
With `CC(C)(O)[C@H]1CC[C@H](Nc2ccc3ncc(-c4cccc(C(F)(F)F)c4)n3n2)CC1` the remaining activity was 108% (enzyme activity, inhibitor; 1 µM).
`Cc1ccc(Nc2nccc(N(C)c3ccc4c(C)n(C)nc4c3)n2)cc1S(N)(=O)=O` has a remaining signal of 103% (cell-free assay; 0.5 µM).
For `CC(C)(C)c1nc2c(s1)c1nc(N)ncc1c1ccc(NS(=O)(=O)c3c(F)cccc3F)c(F)c12`, the remaining activity was 102% (enzyme activity, inhibitor, radiometric; 1 µM).
For `O=C1Nc2ccc(Cl)cc2C1=Cc1cc(Cl)c(O)c(Cl)c1`, the remaining signal was 102% (cell-free assay; 0.5 µM).
For `Fc1ccc(-c2ncn(-c3ccc(-c4ccccc4)cc3)c2-c2ccncc2)cc1`, the inhibition was 15% (cell-free assay, TR-FRET; 1 µM).
The remaining activity of `COc1cc(Cl)c(C(=O)N[C@@H](CN[C@H]2CC[C@@H](N)CC2)Cc2ccc(C#N)cc2)cc1-c1ccc(CN[C@H](C)c2ccc(C)cc2)o1` is reported as 103% (enzyme activity, inhibitor; 1 µM).
`NS(=O)(=O)c1cc(NC(=O)Cc2ccccc2)ccc1Oc1cccc(Cl)c1` has a remaining binding of 100% (cell-free assay, competition with immobilised ligand; 1 µM).
For `CN1CC(Oc2cnc(C#N)cc2-c2ccn3nc(NC(=O)C4CC4)cc3c2)C1`, the inhibition was -9% (enzyme activity, inhibitor; 1 µM).
With `COc1ccc2c(c1)O[C@@H](c1ccc(OC)c(OC)c1)C[C@H]2NC(=O)C1(c2ccc3c(c2)OC(F)(F)O3)CC1` the remaining binding was 100% (cell-free assay, competition with immobilised ligand; 1 µM).
The remaining signal of `O=C1NC(=O)c2cc(Nc3ccc(F)cc3)c(Nc3ccc(F)cc3)cc21` is reported as 98.1% (cell-free assay; 0.5 µM).
The remaining binding of `CCOC(=O)c1cc2cc(-c3cc(C(=O)NCc4ccc(C(=O)O)cc4)nn3C)ccc2[nH]1` is reported as 100% (cell-free assay, competition with immobilised ligand; 0.1 µM).
The inhibition of `C=CC(=O)Nc1cc(Nc2nccc(Nc3cc(Cl)c(F)cc3C(C)(C)O)n2)c(OC)cc1N1CC[C@@H](N(C)C)C1` is reported as 42% (enzyme activity, inhibitor; 1 µM).
`Fc1ccc(-c2ncn(-c3ccccc3)c2-c2ccncc2)cc1` has an inhibition of 31% (cell-free assay, TR-FRET; 1 µM).
With `C[C@H](c1cccc(C#N)c1)n1cc(Cl)cc(C(N)=O)c1=N` the remaining binding was 100% (cell-free assay, competition with immobilised ligand; 1 µM).
The inhibition of `Fc1ccc(-c2ncn(-c3ccc4ccccc4c3)c2-c2ccncc2)cc1` is reported as 14% (cell-free assay, TR-FRET; 1 µM).
The remaining binding of `O=C(NS(=O)(=O)c1ccc(NCC2CCOCC2)c([N+](=O)[O-])c1)c1ccc(N2CCN(Cc3ccc(C(F)(F)F)cc3-c3ccc(Cl)cc3)CC2)cc1Oc1cnc2[nH]ccc2c1` is reported as 93% (cell-free assay, competition with immobilised ligand; 1 µM).
